Source: PubChem BioAssay
KCNQ1 block: human KCNQ1 channel inhibition. AID 2642. actives 1.3% (n = 310,000). B-score at 10 µM. CHO-K1 KCNQ1, FluxOR thallium flux fluorescence; stronger effect = higher value;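 active means compounds whose thallium flux B-score, printed positive for inhibition, exceeds three library SD while starting fluorescence stays within three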;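 further: channel opened by potassium depolarization with thallium stimulus after 20 min compound exposure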
KCNK9 block: human KCNK9 channel inhibition | actives 1.2% (n = 310,000) | HEK293 KCNK9, FluxOR thallium flux fluorescence; stronger effect = lower value | B-score at 10 µM | Q9NPC2;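 active means ratio B-score over 3 SD below the library mean, with starting fluorescence within 5 SD of its mean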;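 further: negative B-score means less thallium flux so channel inhibition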
KCNQ1 act: potentiates or activates the human KCNQ1 potassium channel. P51787. CHO-K1 KCNQ1, thallium flux FluxOR fluorescence; stronger effect = higher value. B-score at 10 µM. actives 0.35% (n = 310,000). AID 2648;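 active means fluorescence ratio B-score, a plate-corrected score, at least three library SD, with initial intensity B-score within 5 SD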
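System: Stable KCNQ1 CHO-K1 line | Incubation: 90 min dye loading and 20 min compound exposure, both at room temperature | Measure: Ratio B score | Medium: Assay buffer for compound exposure, DMSO matched across wells | Compound dosing: Single-concentration screen | Probe or stimulus: K+/Tl+ depolarizing stimulus | Measured by: Kinetic FluxOR fluorescence, 10 s baseline plus 110 s post-stimulus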
hERG rescue: shields human hERG channel from block by proarrhythmic agents; AID 1511; activation (rescue from dofetilide block), less the hit threshold, % at 10 µM; CHO-hERG, FluxOR thallium flux, dofetilide IC70 present; actives 0.51% (n = 310,000);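 active means activation above the mean of controls blocked by dofetilide plus 5 SD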;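 further: thallium influx through hERG after potassium depolarization seen as dye fluorescence rise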
KCNK3 inh: human KCNK3 channel inhibition, primary screen. O14649. CHO-KCNK3 thallium flux, FluxOR fluorescence; stronger effect = lower value. B-score at 10 µM. actives 0.84% (n = 340,000). AID 602410;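 active means B-score under library mean minus 4 SD, starting fluorescence ratio at most library mean plus 5 SD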;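 further: more negative B-score means stronger inhibition of thallium flux through KCNK3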
Target sequence (O14649 whole entry, looked up): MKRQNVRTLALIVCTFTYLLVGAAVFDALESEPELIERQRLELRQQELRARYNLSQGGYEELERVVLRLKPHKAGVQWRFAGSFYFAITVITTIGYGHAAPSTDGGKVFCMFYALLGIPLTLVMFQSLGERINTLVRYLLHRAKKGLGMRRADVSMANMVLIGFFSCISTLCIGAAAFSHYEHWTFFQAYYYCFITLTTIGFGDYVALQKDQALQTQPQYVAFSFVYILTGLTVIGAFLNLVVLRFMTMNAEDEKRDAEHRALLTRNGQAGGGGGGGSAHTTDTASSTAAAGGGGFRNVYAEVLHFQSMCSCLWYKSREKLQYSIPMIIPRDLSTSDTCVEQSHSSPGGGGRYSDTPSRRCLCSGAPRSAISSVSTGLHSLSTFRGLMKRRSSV
Kir21 inh: inhibitors of mouse Kir2.1 inward-rectifier potassium channel; P35561; HEK293-Kir2.1, FluxOR thallium flux fluorescence; stronger effect = lower value; B-score at 10 µM; actives 0.85% (n = 310,000); AID 1672;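 active means fluorescence ratio B-score at or below minus 3 SD of library scores, with starting-brightness B-score within 2 SD, cut at about -4.2 in these data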;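 further: channel flux triggered by added potassium and thallium sulfate stimulus; B-score of peak minus minimum fluorescence over baseline after thallium stimulus; more negative B-score means stronger Kir2.1 block with less thallium influx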
KCNQ1 inh valid: confirmation of human KCNQ1 potassium channel inhibitors. shares compounds with KCNQ1 block. KCNQ1 cell line, FluxOR thallium flux fluorescence. inhibition, % at 10 µM. actives 93% (n = 1,600);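 active means primary screen active, with duplicate mean exceeding buffer control mean plus 3 SD of buffer wells, cut at about 28% in these data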
CHO Tl flux: counter-screen for KCNQ1 inhibitors: effect in parental CHO cells; shares compounds with KCNQ1 block; parental CHO-K1, FluxOR thallium flux fluorescence ratio; stronger effect = lower value; zero means no signal rise above baseline; fluorescence ratio (Tl flux) at 10 µM; actives 21% (n = 1,600); AID 588366;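 active means mean of duplicate thallium-flux fluorescence ratios in parental host cells more than 5 SD below the buffer control mean, cut at about 0.38 in these data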;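 further: ratio is peak minus minimum fluorescence divided by baseline fluorescence; actives read low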
KCNQ1 APC inh: blocks human KCNQ1 current in automated patch clamp; shares compounds with KCNQ1 block; KCNQ1-CHO cells; calls only at 10 µM; actives 20% (n = 490); AID 624120;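 active means KCNQ1 current drop exceeding 3 SD of negative control wells, seen in both duplicate runs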;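 further: steady state current during a 2 s step from -80 to +40 mV; negative values mean current inhibition and positive values mean potentiation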
KCNQ2 spec: KCNQ1 inhibitor that also blocks rat KCNQ2 channel; shares compounds with KCNQ1 block; KCNQ2 cells, FluxOR thallium flux fluorescence; inhibition, % at 10 µM; actives 71% (n = 1,600); AID 651746;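 active means mean percent inhibition of the KCNQ2 thallium signal more than 5 SD above the buffer-only control wells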;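 further: KCNQ2 expressed in CHO cells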
KCNQ1 KCNE1 spec: selectivity of KCNQ1 inhibitors: inhibition of human KCNQ1/KCNE1 channel. KCNQ1/KCNE1 cells, FluxOR thallium flux fluorescence. actives 77% (n = 1,600). inhibition, % at 10 µM. shares compounds with KCNQ1 block;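 active means mean percent inhibition of duplicate wells above the buffer-only control mean plus 3 SD of those controls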
Hits are given with their value; 0 = inactive; - = no result shown; + = active, no number. Hits are enriched below; roughly 3.7% of the tested compounds scored in any of these assays.

SMILES | KCNQ1 block | KCNK9 block | KCNQ1 act | hERG rescue | KCNK3 inh | Kir21 inh | KCNQ1 inh valid | CHO Tl flux | KCNQ2 spec | KCNQ1 KCNE1 spec | others
O=C(c1cc(COc2cccc3cnccc23)on1)N1CCCC(CCCO)C1 (stereo unspecified) | 14 | 0 | 0 | 0 | 0 | 0 | 108 | 0 | 92% | 44% | KCNQ1 APC inh=0
COc1ccccc1N1C(=O)c2cccc3c(N(C)CCO)ccc(c23)C1=O | 7 | 0 | 0 | 0 | 0 | 0 | 100.0 | 0.268 | 0 | 0
COc1cc(C(CC(=O)Nc2ncccc2C)N2Cc3ccccc3C2=O)cc(OC)c1OC (stereo unspecified) | 0 | 0 | 0 | 0 | 0 | 0 | - | - | - | -
Cc1nn(C)c(Nc2ccc(Br)cc2)c1Br | 6 | 0 | 0 | 0 | 0 | 0 | 88 | 0 | 0 | 44% | KCNQ1 APC inh=0
O=C(Nc1ccccc1N1CCCCC1)c1ccccc1F | 6 | 0 | 0 | 0 | 0 | 0 | 102 | 0.37 | 76% | 144%
COc1cc(C(=O)COC(=O)C2CCN(c3ccc(C(F)(F)F)cn3)CC2)ccc1OC(F)F | 6 | 0 | 0 | 0 | 0 | 0 | 62 | 0 | 115% | 62%
CCn1cnc2sc(-c3ccccc3)cc2c1=O | 0 | 0 | 0 | 0 | 0 | 0 | - | - | - | -
CCn1c(=S)sc2c(=O)[nH]c(SCC(=O)Nc3cc(OC)ccc3OC)nc21 | 10 | 0 | 0 | 0 | 0 | 0 | 66.0 | 0 | 0 | 89.0%
Cc1ccc(C)c(S(=O)(=O)N(C)c2ccc(OC(=O)C3CCN(C(=O)Nc4ccccc4)CC3)cc2)c1 | - | - | - | - | 0 | - | - | - | - | -
CC1CCc2c(sc3nc(C(C)(C)C)nc(N4CCN(C(=O)CCl)CC4)c23)C1 (stereo unspecified) | 11 | 0 | 0 | 0 | 0 | 0 | 109.5 | 0 | 128.0% | 156.0% | KCNQ1 APC inh=0
O=C(CNC(=O)c1ccco1)OCC(=O)c1ccc([N+](=O)[O-])cc1 | 0 | 0 | 0 | 0 | 0 | 0 | - | - | - | -
CCOC(=O)c1c(-c2ccccc2)oc2ccc(OCC)cc12 | 6 | 0 | 0 | 0 | 0 | 0 | 70 | 0 | 96% | 62%
CCc1c(O)nc(SCC(=O)Nc2nc3ccccc3s2)n(C2CCCCC2)c1=O | 7 | 0 | 0 | 0 | 0 | 0 | 0 | 0 | 0 | 0
CCN(CC)CCNC(=O)c1ccc(NC(=O)c2ccc(F)cc2F)cc1 | 0 | 0 | 0 | 0 | 0 | 0 | - | - | - | -
CCc1nnc(NC(=O)c2ccc(F)c(S(=O)(=O)N3CCCCC3)c2)s1 | 0 | 0 | 0 | 0 | 0 | 0 | - | - | - | -
CCc1nc(SCc2ccc(Cl)cc2)n[nH]1 | 0 | 0 | 0 | 0 | 0 | 0 | - | - | - | -
O=C(c1ccco1)N1CCCC(c2nc3c(nnn3Cc3ccccc3)c(=O)[nH]2)C1 (stereo unspecified) | 0 | 0 | 0 | 0 | 0 | 0 | - | - | - | -
O=C(NCc1ccccc1)c1cccc(COc2cccc(Cl)c2)c1 | 8 | 0 | 0 | 0 | -10.6 | 0 | 125.5 | 0.355 | 94.7% | 156.0%
C/C=C1\NC(=O)[C@H](CC(N)=O)N(C)C(=O)C([C@@H](C)O)NC(=O)C(CCCc2ccc(OC)cc2)NC(=O)[C@H](C(C)C)NC(=O)/C(=C\C)NC(=O)[C@H](O)[C@@H](C[C@@H](O)CCCCCCC)NC(=O)[C@H](C)NC(=O)CN(C)C(=O)[C@H](CCC(N)=O)NC1=O (stereo partly specified) | - | - | - | - | 0 | - | - | - | - | -
Cc1cccc(C)c1OCc1cc(C(=O)N2CCC(C3CCCCC3)C2)no1 (stereo unspecified) | 7 | 0 | 0 | 0 | 0 | 0 | 69 | 0 | 0 | 110%
O=C(CSc1ccc([N+](=O)[O-])cc1)NCC1CCCCC1 | 0 | 0 | 0 | 0 | 0 | 0 | - | - | - | -
Cc1ccc(S(=O)(=O)c2ccc(Oc3cccc(C)c3)cc2)cc1 | 8 | 0 | 0 | 0 | 0 | 0 | 111.5 | 0 | 108.0% | 114.5% | KCNQ1 APC inh=0
COc1ccc(-c2nc(NC(=O)c3[nH]c(C)c(C(C)=O)c3C)sc2C)cc1 | 14 | 0 | 0 | 0 | -9.9 | 0 | 97 | 0.28 | 110% | 180%
